Runt-SMMHC FRET = inhibitors of RUNX1 Runt–CBFb-SMMHC binding, primary screen, biochemical, FRET, Cerulean-Runt, Venus-CBFb-SMMHC, uHTS. Cerulean-Runt/Venus-CBFb-SMMHC FRET ratio 530/480, 1 h. inhibition, % at 20 µM. Runt-related transcription factor 1 (Homo sapiens) + Core-binding factor subunit beta …. hit rate 0.74% among 220,000. AID 1434, 2008;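 active means mean inhibition across duplicate retests at 20 µM reaching about 50%, limit read from the data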;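 further: 0% = DMSO wells and 100% = wells with excess untagged CBFb-SMMHC; inhibitors lower the FRET ratio by blocking Runt binding to CBFb-SMMHC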
RanGTP-Imp inh = inhibitors of RanGTP-importin-beta interaction, primary screen, biochemical, FRET, CFP-Ran, YFP-importin-beta, homogeneous; Ran GTPase (GTP-bound) - importin-beta complex; cell-free CFP-Ran/YFP-importin-beta FRET ratio; inhibition, % (no concentration beside the values); hit rate 1.1% among 300,000; AID 2216, 2009;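 active means more than half of the replicate wells show a fall in the fluorescence ratio signal beyond about 16%, limit read from the data, passing the limit was not always enough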;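 further: 0% = DMSO wells and 100% = Ran loaded with GDP instead of GTP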
MEX-5 binding = MEX-5 zinc finger RNA-binding disruptors – biochemical, C. elegans, fluorescence polarization, MLPCN library, primary screen; MEX-5/FITC-TCR2 RNA binding; active compounds read low; hit rate 0.38% among 300,000; activity score (negative = inhibition of binding), % at 10 µM; Zinc finger protein mex-5 (Caenorhabditis elegans), Q9XUB2;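 active means inhibition past about -25% in most replicates, and total fluorescence under double the plate's negative control median, limit read from the data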;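 further: 0% = DMSO and -100% = 5 µM competing unlabeled TCR2 RNA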
Target sequence (Q9XUB2 whole entry, looked up): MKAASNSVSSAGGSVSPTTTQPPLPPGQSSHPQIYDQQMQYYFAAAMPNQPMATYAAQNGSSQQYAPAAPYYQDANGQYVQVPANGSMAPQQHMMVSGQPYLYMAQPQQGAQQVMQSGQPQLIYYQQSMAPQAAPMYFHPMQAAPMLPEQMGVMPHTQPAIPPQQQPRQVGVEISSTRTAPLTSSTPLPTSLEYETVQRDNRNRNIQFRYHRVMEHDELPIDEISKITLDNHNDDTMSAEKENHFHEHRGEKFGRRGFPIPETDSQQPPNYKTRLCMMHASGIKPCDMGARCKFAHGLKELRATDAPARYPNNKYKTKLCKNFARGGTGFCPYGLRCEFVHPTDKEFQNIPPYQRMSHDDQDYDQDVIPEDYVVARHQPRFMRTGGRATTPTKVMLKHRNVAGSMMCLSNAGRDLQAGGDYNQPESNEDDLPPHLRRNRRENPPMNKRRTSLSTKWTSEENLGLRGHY
proKLK7 act = proKLK7 zymogen activators, primary screen, biochemical, fluorescence intensity; Kallikrein-7 (Homo sapiens), P49862; purified proKLK7, EDANS-DABCYL substrate fluorescence; 100% is mature enzyme control, 0% vehicle; activation, % at 7 µM; hit rate 0.9% among 370,000;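 active means activation above the mean of all tested compounds plus 3 SD, computed per campaign excluding outliers beyond control limits, cut at about 13% in these data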
Runt-CBFb FRET = inhibitors of RUNX1 Runt–CBFb binding, primary screen, biochemical, FRET, Cerulean-Runt, Venus-CBFb, uHTS; hit rate 0.46% among 220,000; Cerulean-Runt/Venus-CBFb FRET ratio 530/480, 1 h; AID 1496, 2009; inhibition, % at 20 µM;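 active means inhibition over about 50% at 20 µM in the single-dose screen, limit read from the data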;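 further: 0% = DMSO wells and 100% = excess unlabeled CBFb competitor control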
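Doses: 20 µM compound in 1% DMSO | Material: Cerulean-labeled Runt domain protein | Amount: Each fluorescent fusion protein 100 nM | Schedule: Two 1 h room-temperature incubations shielded from light | Measured by: FRET fluorescence | Evaluation: Loss of energy transfer signal | Controls: Unlabeled CBFb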
KLK7 act conf = proKLK7 zymogen activators, confirmation, biochemical, fluorescence intensity, triplicate. purified proKLK7, EDANS-DABCYL substrate fluorescence; scaled: vehicle 0, mature enzyme 100. AID 686949, 2013. activation, % at 7 µM. shares compounds with proKLK7 act. hit rate 68% among 3,200;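 active means activation, as change over the incubation, above the mean of all tested compounds plus 3 SD, cut at about 13% in these data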
EDANS interfere = EDANS-DABCYL substrate optical interference, artefact control for kallikrein-7 zymogen activator project, biochemical, fluorescence intensity, high throughput; shares compounds with proKLK7 act; no enzyme, 4 h; solvent 0%, active enzyme control 100%; activation, % at 7 µM; hit rate 80% among 3,200; AID 686952, 2013;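 active means activation above the all-compound mean plus 3 SD, ignoring values outside control-based bounds, cut at about 4.8% in these data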;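 further: value is the 4 h activation minus the activation read at time zero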
K7 EDANS ctr = counter-screen for kallikrein-7 activators: EDANS-DABCYL interference, dose response; EDANS-DABCYL peptide fluorescence interference, no enzyme; EC50, µM; shares compounds with proKLK7 act; hit rate 20% among 250;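 active means compounds that raise the fluorescence signal in this interference counterscreen, with EC50 at or below 10 µM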;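 further: intact quenched peptide substrate alone read at 355 nm excitation and 520 nm emission; signal is fluorescence gain from T0 to T4 after four hours at room temperature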
Numbers without * were called inactive; i = inactive; ? = inconclusive; . = not tested or not shown. Hits are enriched below; roughly 2.1% of the tested compounds scored in any of these assays.

SMILES | Runt-SMMHC FRET | RanGTP-Imp inh | MEX-5 binding | proKLK7 act | Runt-CBFb FRET | KLK7 act conf | EDANS interfere | others
C[n+]1ccccc1/C=C1\Sc2ccccc2N1CCO | . | -1 | 3 | 0 | . | . | .
Cc1ccc(S(=O)(=O)CCC(=O)Oc2ccc3c(C)cc(=O)oc3c2)cc1 | . | 5 | 0 | 24* | . | 123* | 109*
COc1ccc2c(c1)c1ncn(CCCN3CCOCC3)c(=O)c1n2C | 1 | ? | 1 | 15* | 2 | 11 | 20*
CCOC(=O)c1c(SCC(=O)Nc2nccs2)nc(C)c(C)c1C | . | -2 | -1 | 79* | . | 61* | 58*
O=C(Nc1nc2ncccn2c1-c1ccc(C(F)(F)F)cc1)C1CC1 | . | . | . | 12 | . | . | .
O=C(Nc1ccc2nc3ccccc3nc2c1)c1ccccc1 | 64 | -26 | -8 | 35* | -132 | 32* | 21* | K7 EDANS ctr=>69
CC(=O)Nc1ccc(NC(=O)c2ccccc2-n2cnnn2)cc1 | . | . | . | 0 | . | . | .
COc1cccc(C=Nc2ccccc2C(=O)Nc2nccs2)c1OC | 52* | 10 | 2 | 25* | 24 | -65 | -49
CCOC(=O)C1=CC[C@@H](c2ccccc2C(F)(F)F)N(S(=O)(=O)c2ccc(C)cc2)[C@H]1c1ccc(C#N)cc1 | . | . | . | 0 | . | . | .
Cc1cc(N2CC(C(=O)Nc3nccs3)CC2=O)ccc1C(C)C (centres undefined) | . | -1 | -3 | 0 | . | . | .
CCC(CC)CC1CN2CCc3cc(OC)c(OC)cc3C2CC1(O)CC (centres undefined) | . | . | . | 30* | . | 20* | 17* | K7 EDANS ctr=>70
COc1ccc(NC(=O)COC(=O)c2c(NC(C)=O)sc(C)c2C)cc1 | . | . | . | 26* | . | -1 | -1
COc1ccccc1Nc1nc2ccc(C)cc2cc1C#N | -72 | 9 | -3 | -1 | -9 | . | .
COc1cccc(C(=O)Nc2cc(-c3cn4cccnc4n3)ccc2C)c1 | -2 | -1 | 2 | 31* | -1 | 12 | -2
COC(=O)CS(=O)(=O)c1cccc2cccnc12 | 3 | -2 | -1 | 16* | 2 | 13* | 13*
COc1ccc(COc2cc(-c3cccc(OC)c3)nc3ccc(N)cc23)cc1 | -15 | 3 | 1 | 59* | -5 | -39 | -47
C#CCNC(=O)C[C@H]1C[C@@]2(C(=O)OC)C(=C[C@H](C(C)(C)C)O[C@@H]2C)N(Cc2cccc3ccccc23)C1=O | . | . | . | 1 | . | . | .
Cc1ccc2nc(NC(=O)c3cccs3)sc2c1 | 2 | . | . | 27* | -3 | 4 | 12*
COc1ccc(NC(=O)c2ccc(S(=O)(=O)N3CC(C)CC(C)C3)cc2)cc1S(N)(=O)=O (centres undefined) | . | . | . | 18* | . | 24* | 14* | K7 EDANS ctr=i
Cc1ccnc(NC(=S)NC(=O)c2cncc(Br)c2)c1 | 2 | 4 | 0 | 13* | 1 | 14* | 15*
CCOC(=O)C1=CCN(S(=O)(=O)c2ccccc2Cl)C1c1cccc(C)c1 (centres undefined) | . | . | . | 1 | . | . | .
O=C1NNC(c2ccccc2)=N/C1=C\c1ccccc1 | -4 | 7 | -1 | 0 | 3 | . | .
O=S(=O)(Nc1ccccc1F)c1cccc(NC(=S)NCCN2CCOCC2)c1 | . | . | . | 1 | . | . | .
CN(C(=O)c1ccncc1)c1nnc(-c2ccccn2)s1 | 3 | 2 | 1 | 64* | 1 | 88* | 81*

Assay outcomes from PubChem BioAssay.
